Source: PubChem BioAssay (several laboratories)
RAM network inh: yeast RAM network inhibition. 1.8% of 190,000 active. S. cerevisiae dse1pr::URA3 reporter, 5-FOA growth OD615, 2 d; analog-sensitive cbk1-as2 kinase mutant strain. AID 868. inhibition, % at 50 µM;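 active = inhibition above a set limit, 3 SD over mean compound inhibition, cut at about 8.4% in these data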;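 note: 0% = DMSO-only wells with no growth and 100% = 10 µM 1-NA-PP1 full growth; inhibition rescues growth on 5-FOA so higher OD means more RAM inhibition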
Yeast life ext: yeast lifespan extension | S. cerevisiae growth with nicotinamide, OD615; deaD strain in restrictive glucose medium | inhibition of the nicotinamide effect, % at 10 µM | 0.68% of 130,000 active | AID 775;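 active = inhibition above a set limit, placed 3 SD over the median of all compounds, cut at about 26% in these data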;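 note: 0% = nicotinamide-treated wells and 100% = cells grown without nicotinamide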
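Test system – modified budding yeast, DeaD strain · Compound – single dose 10 µM compound, 0.25% DMSO · Times – culture preincubation 4 h, compound exposure 48 h, both 30 °C · Detection – optical density (absorbance) at 615 nm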
Yeast growth inh: yeast BB579 growth reduction in restrictive medium | inhibition, % at 10 µM | 0.51% of 140,000 active | S. cerevisiae BB579 growth, OD615, 48 h;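 active = inhibition above a set limit, 3 SD over the mean compound inhibition, cut at about 44% in these data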
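Detection: OD615 turbidity measurement; Material: Saccharomyces cerevisiae DeaD strain BB579, replicative lifespan model yeast; Timing: 48 h exposure, 30 °C; Doses: single 10 µM dose; Medium: CSMM-D restrictive synthetic medium containing dextrose (glucose); Controls: amphotericin B at 10 µg/mL as positive control.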
WT yeast gro inh: growth inhibition of WT yeast, mitochondrial fusion screen | mitochondrial fusion phenotypic screen, WT strain | 2.1% of 190,000 active | inhibition, % at 10 µM | AID 1362; in the data active = inhibition above about 58%; tested in S. cerevisiae
Cl transport mod: modulates chloride dependent transport by human KCC2 | KCC2 cells, thallium flux FluoZin-2 fluorescence | B-score of Tl+ flux slope (higher = more flux/activation; lower = inhibition) at 10 µM | 2.2% of 190,000 active | AID 1456;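 active = thallium flux slope and its plate-corrected score both differing from the plate sample mean at a set confidence after two filtering rounds, in either direction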;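 note: slope of fluorescence scaled to starting intensity during 10 to 20 s after thallium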
Target sequence (Q9H2X9 whole entry, looked up): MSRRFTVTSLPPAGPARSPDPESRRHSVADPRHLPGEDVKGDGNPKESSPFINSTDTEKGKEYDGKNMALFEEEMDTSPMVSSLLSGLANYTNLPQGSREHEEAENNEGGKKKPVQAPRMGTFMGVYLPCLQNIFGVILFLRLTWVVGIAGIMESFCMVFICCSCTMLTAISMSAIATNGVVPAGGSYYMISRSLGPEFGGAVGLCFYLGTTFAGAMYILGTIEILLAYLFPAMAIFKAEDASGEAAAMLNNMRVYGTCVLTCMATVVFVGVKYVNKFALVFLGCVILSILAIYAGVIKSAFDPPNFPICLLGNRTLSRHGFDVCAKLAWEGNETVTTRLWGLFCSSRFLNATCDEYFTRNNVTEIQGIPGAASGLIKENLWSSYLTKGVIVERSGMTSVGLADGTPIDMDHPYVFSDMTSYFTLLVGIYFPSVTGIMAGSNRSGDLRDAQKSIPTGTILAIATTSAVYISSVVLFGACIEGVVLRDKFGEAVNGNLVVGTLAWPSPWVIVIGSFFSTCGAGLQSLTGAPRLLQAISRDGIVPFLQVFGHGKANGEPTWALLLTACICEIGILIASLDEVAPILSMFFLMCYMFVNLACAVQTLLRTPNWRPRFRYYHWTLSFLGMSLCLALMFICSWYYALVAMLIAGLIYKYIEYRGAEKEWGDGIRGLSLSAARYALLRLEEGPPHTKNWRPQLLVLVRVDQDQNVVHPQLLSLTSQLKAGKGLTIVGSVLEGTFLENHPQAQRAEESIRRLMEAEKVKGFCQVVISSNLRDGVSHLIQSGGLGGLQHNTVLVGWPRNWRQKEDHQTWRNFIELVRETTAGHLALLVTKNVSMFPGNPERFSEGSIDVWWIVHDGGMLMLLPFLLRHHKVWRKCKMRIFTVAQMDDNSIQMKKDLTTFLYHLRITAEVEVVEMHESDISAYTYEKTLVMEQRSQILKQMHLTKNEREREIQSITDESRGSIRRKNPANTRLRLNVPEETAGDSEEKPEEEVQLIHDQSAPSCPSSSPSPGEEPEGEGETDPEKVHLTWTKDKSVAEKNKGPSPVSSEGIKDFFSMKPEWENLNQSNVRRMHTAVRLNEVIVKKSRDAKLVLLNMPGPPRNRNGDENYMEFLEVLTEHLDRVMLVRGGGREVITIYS
KCC2 sec1: KCC2 (human) modulation, secondary assay | shares compounds with Cl transport mod | HEK293-KCC2, thallium flux, FluoZin2 fluorescence; stronger effect = higher value | normalised thallium flux (F/F0 slope) at 10 µM | 15% of 3,700 active;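 active = thallium flux slope above the same plate's solvent-only control mean plus 3 SD; inconclusive = the two replicate wells disagree; inactive = no significant difference from solvent-only control wells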
KCC2 bumet counter: thallium flux despite bumetanide block in KCC2 cells, secondary assay 3; shares compounds with Cl transport mod; HEK293-KCC2 + bumetanide/ouabain, thallium flux FluoZin2; stronger effect = higher value; normalized thallium flux at 10 µM; 49% of 3,700 active; AID 1714;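 active = thallium entry rate above the same plate's blocked-transporter control wells by more than 3 SD; inconclusive = the two repeat wells disagree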;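 note: raw slope of fluorescence over initial fluorescence between 10 and 20 s after thallium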
KCC2 sec2: confirmation of human KCC2 transport modulators; shares compounds with Cl transport mod; HEK293-KCC2, thallium flux FluoZin2 fluorescence; actives lie on both sides; F/F0 rise rate, 10–20 s post-thallium; normalized thallium flux at 10 µM; 23% of 3,700 active; AID 1715;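 active = thallium flux slope more than 3 SD above or below the plate's solvent-only control mean, mostly below; inconclusive = the two repeat wells disagreed; inactive = no significant shift from solvent-only controls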;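 note: raw slope with 0.1% DMSO as baseline and bumetanide as block control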
HEK counter1: parental HEK flux effect, counter-screen; 46% of 3,700 active; AID 1716; HEK293 parental cells, thallium flux FluoZin2, ouabain; baseline-ratio fluorescence slope, 10–20 s after thallium; thallium flux rate (normalised fluorescence) at 10 µM; shares compounds with Cl transport mod;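 active = thallium flux rate significantly above the same plate's solvent-only control wells, beyond their mean plus 3 SD; inconclusive = the two replicate wells gave conflicting results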
KCC2 ouabain: modulates human KCC2 on retest with ouabain; HEK293-KCC2, thallium flux FluoZin2 fluorescence; bidirectional: low = inhibitor, high = activator; shares compounds with Cl transport mod; raw Tl+ flux slope (below DMSO = inhibition, above = activation) at 10 µM; 48% of 3,700 active;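 active = thallium flux slope beyond 3 SD from same-plate DMSO control mean in most replicates, usually higher, sometimes lower; inconclusive = repeat tests gave conflicting results; inactive = no significant difference from controls in most replicates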;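 note: slope of initial-normalized fluorescence between seconds 10 and 20 after thallium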
HEK293 Tl flux2: acts in parental HEK cells, second KCC2 counter-screen | shares compounds with Cl transport mod | HEK293 parental, thallium flux FluoZin-2 fluorescence slope | thallium flux slope at 10 µM | 33% of 3,700 active | AID 1718;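 active = thallium flux slope above the same plate's solvent-control mean plus 3 SD in both duplicate wells; inconclusive = duplicate wells that disagreed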;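 note: run without ouabain in cells lacking the KCC2 cotransporter; slope of fluorescence scaled to its starting value between 10 and 20 s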
* marks the source's active call; other numbers are inactive results; ? = inconclusive; · = no result shown. In the library only some 5.5% were active in any assay of this set; here they are far more common.

SMILES	RAM network inh	Yeast life ext	Yeast growth inh	WT yeast gro inh	Cl transport mod	KCC2 sec1	KCC2 bumet counter	KCC2 sec2	HEK counter1	KCC2 ouabain	HEK293 Tl flux2
C/C(=N\NC(=O)c1ccc(Cl)cc1)c1cccs1	3	·	·	15	25*	0.006	0.04*	0.05*	0.034*	0.041*	0.029*
COc1cc(C)c(C)cc1S(=O)(=O)N1CCN(Cc2ccccc2)CC1	0	-4	-18	-2	·	0.0054	0.005	0.025*	0.0067	?	0.011
CC(C)Oc1ccc(CNC(=S)N/N=C/c2ccc([N+](=O)[O-])cc2)cc1	4	-5	-57	30	3.6*	0.0093	0.0068	0.034	0.0038	0.021	0.012
Cc1ccc2c(Cl)cc(Cl)c(OCC(=O)NC(C)(C)C)c2n1	-1	·	·	56	6.9*	0.01	0.031*	0.03	0.018*	0.032*	?
COc1ccc(C(=O)CSc2nnc(CNC(=O)c3ccco3)n2C)cc1	0	·	·	4	-0.028	·	·	·	·	·	·
O=C1CCN1C1(C(=O)NC2CCCCC2)CCCC1	2	8	-29	1	1.1	·	·	·	·	·	·
Fc1ccc(-n2c(-c3ccc4ccccc4n3)n[nH]c2=S)cc1Cl	2	·	·	32	26*	0.0075	0.023*	0.042*	0.031*	0.04*	0.019*
COc1cccc(C2Oc3ccccc3C3CC(c4cccs4)=NN32)c1 (stereo not drawn)	·	·	·	·	6.5*	0.017	0.019*	0.032	0.013*	0.02	0.016*
NC(=O)C1CCN(C(=O)CCC(=O)c2ccc(Br)cc2)CC1	1	·	·	-19	-0.44	·	·	·	·	·	·
Nc1ccc(N=Nc2ccccc2)c(N)n1	1	-3	-44	8	-0.47	·	·	·	·	·	·
N#Cc1c(-c2ccccc2)nc(SCc2nc(N)nc(N3CCCCC3)n2)[nH]c1=O	3	-5	-31	-11	-2.7*	?	0.0046	0.025*	0.0059*	0.012*	?
CCOc1cccc(-c2cc(-c3n[nH]c(=S)n3CC)c3ccccc3n2)c1	4	-8	16	67*	·	0.0089	0.072*	0.031	0.015*	?	?
COC(=O)c1ccc(NC(=O)CSc2nnc(C(C)NC(=O)c3ccccc3Cl)n2C)cc1 (stereo not drawn)	4	-10	-34	-5	1.3	·	·	·	·	·	·
O=C(Cn1nc2n(c1=O)-c1ccccc1SC2)N/N=C/c1ccncc1	·	·	·	·	-1.1	·	·	·	·	·	·
CC(C)(C)OC(=O)NCCC(=O)N/N=C/c1cccc2nccnc12	·	·	·	·	0.007	·	·	·	·	·	·
Cc1ccc2nc(C)c3c(c2c1)N(c1ccc(F)cc1)CC3	·	·	·	·	-0.56	·	·	·	·	·	·
Cc1nc(SCC(O)CCl)c([N+](=O)[O-])[nH]1 (stereo not drawn)	1	·	-39	-21	0.0096	·	·	·	·	·	·
Cc1noc(C)c1CSc1ncnc2sc3c(c12)CCCCC3	8	-6	-34	42	78*	0.033*	0.16*	?	0.078*	0.11*	0.028*
Cc1ccsc1C(=O)OCc1nc2ccccc2c(=O)[nH]1	1	5	-1	-3	·	0.0099	0.0071	0.035	0.0079	0.02	?
Cc1noc(/C=C/N(C)C)c1S(=O)(=O)N1CCN(c2ccccc2)CC1	2	9	-3	12	·	·	·	·	·	·	·
